We go through one molecule from PubChem BioAssay AID651929 (Vanderbilt Specialized Chemistry Center, 2012).

The assay deals with Muscarinic acetylcholine receptor M2 (Rattus norvegicus) (UniProt P10980). Put plainly: M2 receptor potentiation by M5-directed compounds, selectivity assay for M5 PAM discovery project, CHO cells, rat M2, calcium flux (AID 651929). The settings on record: CHO-K1 rM2/Gqi5, ACh EC20 calcium flux (Fluo-4); series mostly up to 30 µM. In a few lines:
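System: CHO-K1 cells expressing M2 receptor coupled to Gqi5 chimera / Detection: intracellular calcium response / Reagent: acetylcholine at EC20 (submaximal) concentration / Incubation: 1.5 min compound pretreatment, 50 s acetylcholine stimulation, 25 °C / Measure: calcium signal normalized to baseline, then % maximal acetylcholine response / Medium: pH 7.4 buffer containing probenecid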
(In general: Calcium assays in cells follow changes in intracellular calcium, usually with a dye or a luminescent sensor.)

Activity calls are given as the source filed them. No rule for the calls is given here.

Sequence of Muscarinic acetylcholine receptor M2 (Rattus norvegicus) (P10980 whole entry, looked up): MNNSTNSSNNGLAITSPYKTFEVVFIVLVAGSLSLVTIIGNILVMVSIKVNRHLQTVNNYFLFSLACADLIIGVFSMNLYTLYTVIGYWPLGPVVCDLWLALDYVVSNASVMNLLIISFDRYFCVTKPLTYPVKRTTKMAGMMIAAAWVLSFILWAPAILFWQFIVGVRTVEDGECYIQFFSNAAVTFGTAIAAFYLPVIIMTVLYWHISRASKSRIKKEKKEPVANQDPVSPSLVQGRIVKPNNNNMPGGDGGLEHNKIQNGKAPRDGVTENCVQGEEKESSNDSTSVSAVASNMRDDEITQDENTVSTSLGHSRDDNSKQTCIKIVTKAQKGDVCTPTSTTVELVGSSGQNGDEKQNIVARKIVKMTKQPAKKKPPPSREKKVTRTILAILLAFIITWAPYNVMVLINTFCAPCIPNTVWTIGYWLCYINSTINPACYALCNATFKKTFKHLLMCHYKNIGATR

Take `O=C1C(=O)N(CCOc2ccccc2)c2ccc(OC(F)(F)F)cc21`: the result was inactive.
